This is an account of results in PubChem BioAssay AID463191 (Sanford-Burnham Center for Chemical Genomics, 2010).

The assay concerns AML12 mouse hepatocytes, BODIPY lipid droplet imaging. The assay can be described thus: potency against lipid droplet buildup in liver cells – imaging, AML12 mouse hepatocytes, high-content, dose response (AID 463191). The settings on record: cells loaded with 100 µM oleic acid. The procedure, abridged: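 Test system: AML12 mouse hepatocyte cell line, lipid droplet imaging. Compound: Seven-point series from 32 to 0.5 µM, 0.32% DMSO. Incubation: cells grown about 20 h at 37 °C, then overnight compound exposure.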

Activity calls are given as the source filed them.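 The calls were made as follows: active = compounds whose mean IC50 across repeat dose response tests falls below a set limit; inactive = the rest.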

As a reminder, the IC50 is the concentration at which inhibition is half-maximal. For the molecule `COc1ccc(Cl)cc1NC(=O)CN(C)C(=O)CCCc1c[nH]c2ccccc12`, the IC50 is 2.3 µM.
With `CCn1cc(CCCC(=O)NCc2cccc(OC)c2)c2ccccc21`, the IC50 is 6.43 µM (inactive).
As to `Cc1ccc(NC(=O)CSc2nc3ccccc3nc2N2CCCC2)cc1`, the IC50 is 2.11 µM.
In the case of `Cc1ccc(-c2c(C)nn3c(N4CCOCC4)cc(C)nc23)cc1` it was 0.633 µM; in that of `CCOc1ccc(CCNC(=O)CCCn2c(=O)c3cccn3c3cccnc32)cc1OCC`, 1.88 µM.
In the case of `CCOC(=O)c1ccc(NC(=O)CSc2nc3c(c(=O)n2-c2ccccc2OC)SCC3)cc1` it was 1.84 µM.
Under `CCOc1ccc(CCNC(=O)CCS(=O)(=O)c2ccc(C)cc2)cc1OCC` stands 1.85 µM; under `CCCCN(C(=O)CCC(=O)Nc1cc(C)on1)C(C(=O)NC1CCCC1)c1ccc(OCC)cc1` (centres undefined), 4.07 µM; under `CCOc1ccc(CCNC(=O)CCS(=O)(=O)c2ccc(OC)cc2)cc1OCC`, 2.72 µM.
With `COc1cccc(NC(=O)CCC(=O)Nc2cc(OC)c(NC(=O)c3cccs3)cc2OC)c1`, the IC50 was 0.754 µM.
`CCOc1ccc(CCNC(=O)CN2C(=O)NC3(CCCC3)C2=O)cc1OCC`: the IC50 was 1.07 µM.
Take `c1cc2c(cc1-c1csc(NNC3=NCCCCC3)n1)OCCO2`: the IC50 was 1.07 µM.
Under `CCOc1cc2c(cc1OCC)C(c1ccc(OC)cc1)N(c1ccccc1)C(=O)C2` (centres undefined) stands > 32 µM (inactive).
In the case of `COc1ccc(C(C(=O)NC(C)(C)C)N(Cc2ccco2)C(=O)CCC(=O)Nc2cc(C)on2)cc1` (centres undefined) it was 4.84 µM.
Under `COc1ccc(C2(c3ccc(OC)cc3)NC(=O)N(CC(=O)Nc3cc(C)ccc3OC)C2=O)cc1` stands below 0.5 µM; under `Cc1cc(C(=O)OC(C)C(=O)Nc2nc(-c3ccccc3)cs2)c(C)o1` (centres undefined), 0.758 µM.
For `CCOc1ccc(-c2csc(NNC3=NCCCCC3)n2)cc1`, the IC50 was 1.22 µM.
Regarding `COc1cc(NC(=O)c2cccs2)c(OC)cc1NC(=O)CCC(=O)Nc1ccc2ncccc2c1`, the IC50 is 2.23 µM.
In the case of `COc1ccc(Cl)cc1NC(=O)CN1C(=O)NC2(CCCC2)C1=O` it was 4.27 µM.
In the case of `CCNC(=S)N1CCc2cc(OC)c(OC)cc2C1COc1ccc(F)cc1` (centres undefined) it was 2.28 µM.
In the case of `CCOc1ccccc1Nc1nnc(SCC(=O)Nc2nc(-c3ccc(OC)cc3)cs2)s1` it was 1.02 µM; in that of `CCOc1ccc(CCNC(=O)CCNC(=O)c2ccccc2Cl)cc1OCC`, 5.88 µM (inactive); in that of `CCOc1ccc(CCNC(=O)c2c(C)nn(-c3ccccc3)c2Cl)cc1OCC`, 7.56 µM (inactive).
On to `Cc1cc(C(=O)NC2CCCc3c2cnn3-c2cccc(C)c2C)c(C)o1` (centres undefined), for which the IC50 is 2.23 µM.
Under `Cc1ccc(-n2nc3c(=O)n(CC(=O)NCCCc4ccccc4)nc(C)c3c2C)cc1` stands 4.24 µM; under `CCC(C)(C)NC(=O)C(c1ccc(OC)cc1)N(Cc1cccs1)C(=O)CCC(=O)Nc1cc(C)on1` (centres undefined), 2.24 µM; under `CCOc1ccccc1NC(=O)C1CCN(C(=O)NCc2ccccc2)CC1`, below 0.5 µM.
Under `C/C(=N\Nc1ccc(S(=O)(=O)Nc2ccccc2)cc1[N+](=O)[O-])c1ccc(N2CCOCC2)cc1` stands 1.28 µM; under `COc1ccccc1CNS(=O)(=O)c1ccc2c(c1)CC(C)N2C(=O)C1CCC1` (centres undefined), 0.68 µM; under `CCOc1cc2c(cc1OCC)C(c1ccccc1OC)OC(=O)C2` (centres undefined), > 32 µM (inactive).
In the case of `Nc1nc(-c2ccccc2)c(N=Nc2cccc3ccccc23)s1` it was 0.525 µM; in that of `CCOc1ccc(CCNC(=O)Cn2cccc2C(=O)c2ccccc2)cc1OCC`, 1.64 µM; in that of `Cc1cccc(NC(=O)CSc2nnc(C)c(=O)n2N)c1`, 6.65 µM (inactive).
Consider `CCOc1ccc(CCNC(=O)Cn2nc(C)n3cccc3c2=O)cc1OCC`, for which the IC50 is 2 µM.
In the case of `CCOc1ccc(CCNC(=O)c2cc(C)nc3ccccc23)cc1OCC` it was 6.4 µM (inactive); in that of `CCOc1ccc(CCNC(=O)C2(c3ccccc3)CC2)cc1OCC`, 3.91 µM.
As for `Cc1ccc(-n2nc3c(=O)n(CC(=O)NC(C)CCc4ccccc4)nc(C)c3c2C)cc1` (centres undefined), the IC50 was 0.581 µM.
Turning to `CCOc1ccc(CC(=O)Nc2ccc(NC(=O)c3ccco3)cc2)cc1OCC`, the IC50 was 2.35 µM.
In the case of `CCOc1ccc(NC(=O)CCSc2nc3c(c(CC)c2C#N)C(=O)CC(C)(C)C3)cc1` it was 1.77 µM.
Under `CCOc1ccc(CCNC(=O)COC(=O)/C=C/c2ccc(C)o2)cc1OCC` stands 7.62 µM (inactive); under `CCOc1ccc(C2=NNC(c3cccs3)=Nc3ccc(OC)cc32)cc1OCC`, 8.7 µM (inactive); under `CCOc1ccc(C(=O)NCC(=O)NC(C)CCc2ccccc2)cc1OCC` (centres undefined), 0.858 µM.
In the case of `CCC(C)(C)NC(=O)C(c1ccc(OC)cc1)N(Cc1ccccc1)C(=O)CCC(=O)Nc1cc(C)on1` (centres undefined) it was 3.42 µM; in that of `CCOc1ccc(CCNC(=O)CCC(=O)N2CCOc3ccccc32)cc1OCC`, 0.83 µM.
With `CCCCCCn1c(N2CCN(c3ccccc3)CC2)nc2c1c(=O)[nH]c(=O)n2C`, the IC50 is 2.46 µM.
In the case of `CC1CCCN(C2=C(NS(=O)(=O)c3ccc(Br)cc3)C(=O)c3ccccc3C2=O)C1` (centres undefined) it was 0.927 µM; in that of `COc1ccc(C(=O)OC(C)C(=O)Nc2cc(C(F)(F)F)ccc2Cl)c(OC)c1OC` (centres undefined), 0.85 µM.
Under `CCOc1ccc(CCNC(=O)c2nnc(Cc3ccc(F)cc3)o2)cc1OCC` stands 1.57 µM; under `CCOc1ccc(CCNC(=O)CS(=O)Cc2nc(-c3ccc(OC)cc3)oc2C)cc1OCC` (centres undefined), 2.11 µM.
In the case of `CCOc1ccc(CCNC(=O)/C=C/c2ccco2)cc1OCC` it was 1.05 µM; in that of `COc1ccc(CCNC(=O)c2cc3c(F)cccc3s2)cc1OC`, 5.42 µM (inactive); in that of `Cc1cc(C)cc(NC(=O)CCC(=O)Nc2cc(C)on2)c1`, 7.62 µM (inactive).
As for `COCCNC(=S)N1CCc2cc(OC)c(OC)cc2C1COc1cc(C)cc(C)c1` (centres undefined), the IC50 was 4.08 µM.
As to `CCOc1cc(CNC(=O)CCCn2c(=O)c3cccn3c3cccnc32)cc(OCC)c1OCC`, the IC50 is 0.54 µM.
Under `COc1ccc(C2(c3ccc(OC)cc3)NC(=O)N(CC(=O)Nc3ccccc3C)C2=O)cc1` stands 1.52 µM; under `COc1ccc(CCNC(=O)CN2C(=O)c3cccc4cccc(c34)C2=O)cc1OC`, 5.77 µM (inactive); under `COc1cccc(C(=O)NC2CCCc3c2cnn3-c2cc(C)cc(C)c2)c1` (centres undefined), 2.06 µM.
Under `FC(F)Oc1ccc(-c2csc(NNC3=NCCCCC3)n2)cc1` stands 0.916 µM; under `O=C(NC1CCCc2c1cnn2-c1cc(F)cc(F)c1)c1ccccn1` (centres undefined), 1.55 µM; under `CCOc1ccc(CCNC(=O)c2cc(-c3ccccc3)c(N3CCOCC3)s2)cc1OCC`, below 0.5 µM.
In the case of `CCOc1ccc(CCNC(=O)COC(=O)c2cc(OC)c(OC)c(OC)c2)cc1OCC` it was 0.559 µM; in that of `CCC(C)(C)NC(=O)C(c1sccc1C)N(Cc1ccco1)C(=O)c1csnn1` (centres undefined), 11.9 µM (inactive).
With `COc1ccc(C)cc1NC(=O)C/C(C)=N/NC(=O)Cc1cccc2ccccc12`, the IC50 is 13.8 µM (inactive).
Under `CC(C)COc1cccc(-c2cc(C(=O)Nc3ccon3)c3ccccc3n2)c1` stands 3.83 µM; under `Cc1ccc(-n2nc3c(=O)n(C(C)C(=O)NCCc4cccs4)nc(C)c3c2C)cc1` (centres undefined), 3.22 µM.
Turning to `CC1CCCN(C(=O)c2ccc3c(c2NCCO)C(=O)c2ccccc2C3=O)C1` (centres undefined), the IC50 is 0.765 µM.
As to `COc1ccc(C(C(=O)NC(C)(C)C)N(CCC(C)C)C(=O)CCC(=O)Nc2cc(C)on2)cc1` (centres undefined), the IC50 was 1.2 µM.
Under `CCCC1(c2ccccc2)NC(=O)N(CC(=O)Nc2cc(C)ccc2OC)C1=O` (centres undefined) stands > 32 µM (inactive).
Under `CCN(CC(=O)Nc1c(F)cccc1F)C(=O)CCCc1c[nH]c2ccccc12` stands 1.89 µM; under `CCc1ccc(NC(=O)CSc2nc3ccccc3nc2N2CCCC2)cc1`, 1.94 µM; under `CCOc1ccc(C(C)NC(=O)Cc2ccccc2F)cc1OCC` (centres undefined), 6.25 µM (inactive).
Under `CCCc1cc(N2CCOCC2)n2nc(C)c(-c3ccccc3)c2n1` stands below 0.5 µM; under `COC(=O)/C(=C\c1ccc2c(c1)c1ccccc1n2C)NC(=O)c1ccccc1`, 3.3 µM; under `CCNC(=S)N1CCc2cc(OC)c(OC)cc2C1COc1ccccc1OC` (centres undefined), 3.77 µM.
With `COc1ccc(NC(=O)CCC(=O)Nc2cc(OC)c(NC(=O)c3cccs3)cc2OC)cc1`, the IC50 was 0.71 µM.
In the case of `CCOc1ccc(CCNC(=O)Cn2nc(C)c3c(C)n(-c4ccccc4)nc3c2=O)cc1OCC` it was below 0.5 µM.
In the case of `COc1ccc(C(=O)OCC(=O)NC(C)CCc2ccccc2)cc1OC` (centres undefined) it was 11.7 µM (inactive); in that of `CCc1ccc(NC(=O)CNC(=O)[C@@H]2Cc3ccccc3CN2C(=O)OC(C)(C)C)cc1`, 5.02 µM (inactive).
Under `COc1ccc(C(C(=O)NC(C)(C)C)N(Cc2ccc(C)cc2)C(=O)CCC(=O)Nc2cc(C)on2)cc1` (centres undefined) stands 2.3 µM; under `Cc1ccc(CNC(=O)c2ccc(N3CCC4(CC3)CC(c3ccccc3)=NO4)c(N)c2)cc1`, 3.45 µM; under `CCOc1ccc(C(=O)OCC(=O)Nc2cc(C)on2)cc1OCC`, 1.8 µM.
As for `CCOc1ccc(CCNC(=O)CCS(=O)(=O)c2ccc(Br)cc2)cc1OCC`, the IC50 was 3.27 µM.
For `COc1cc(NC(=O)c2cccs2)c(OC)cc1NC(=O)CCC(=O)Nc1ccc(C)cc1`, the half-inhibitory concentration (IC50) is 0.79 µM.
Under `COc1ccc(CNC(=O)CN2C(=O)NC(C)(c3cccc4ccccc34)C2=O)cc1OC` (centres undefined) stands 2.32 µM; under `Cc1cc(C)c(C(=O)NC2CCCc3c2cnn3-c2cccc(C)c2C)o1` (centres undefined), 21.6 µM (inactive); under `O=C(Cc1coc2ccc3ccccc3c12)NC1CCCc2ccccc21` (centres undefined), 4.39 µM.
In the case of `CCOc1ccc(CCNC(=O)COC(=O)c2ccc(OC)c(OC)c2OC)cc1OCC` it was below 0.5 µM; in that of `CCOc1ccc(CCNC(=O)COC(=O)/C=C/c2ccc(OC)c(OC)c2)cc1OCC`, 1.5 µM; in that of `CCOc1ccc(CCNC(=O)CCC(=O)N2CCOc3ccc(C)cc32)cc1OCC`, 1.44 µM.
